Consider 1 molecule from ChEMBL document CHEMBL4043093, “2-Oxo-3, 4-dihydropyrimido[4, 5-d]pyrimidinyl derivatives as new irreversible pan fibroblast growth factor receptor (FGFR) inhibitors” (Eur J Med Chem, 2017).

The structures appear in SMILES notation.

What is called IC50 is the concentration at which inhibition is half-maximal.

Experiment [1] addresses Fibroblast growth factor receptor 2 (Homo sapiens, UniProt P21802). As to the kind of experiment: Inhibition of human recombinant cytoplasmic His-tagged FGFR2 (403 to 822 residues) expressed in baculovirus using Tyr-4 peptide after 1 hr by FRET-based Z'-Lyte assay.
For experiment [2], the target named is Fibroblast growth factor receptor 4 (Homo sapiens, UniProt P22455). The experiment can be described thus: Inhibition of human recombinant His-tagged FGFR4 cytoplasmic domain ([…] residues) expressed in baculovirus using Tyr-4 peptide after 1 hr by FRET-based Z'-Lyte assay.
The target of experiment [3] is Activin receptor type-1 (Homo sapiens) (UniProt Q04771). As to the kind of experiment: Inhibition of wild-type human ACVR1 (C188 to C509 residues) expressed in Escherichia coli BL21 assessed as residual activity at 1000 nM after 30 mins by Kinomescan method relative to control. The gist of the method: (§1)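 Single-point screen at a fixed 1 µM, run within a 456-kinase DiscoveRx KINOMEscan panel. Each kinase's read-out is Percent Control, i.e. signal relative to a control without compound. Hits were scored by a Percent Control < 35 cut-off, and an S(35) selectivity score was calculated across the non-mutant kinases.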

Experiment [4] addresses ALK tyrosine kinase receptor (Homo sapiens) (UniProt Q9UM73). As to the kind of experiment: Inhibition of wild-type human partial length ALK (I1088 to E1409 residues) expressed in HEK293 cells assessed as residual activity at 1000 nM after 30 mins by Kinomescan method relative to control. In kind it is cell-based.
The target of experiment [5] is Casein kinase I isoform alpha-like (Homo sapiens) (UniProt Q8N752). As to the kind of experiment: Inhibition of wild-type human full length CSNK1A1L (M1 to N337 residues) expressed in Escherichia coli BL21 assessed as residual activity at 1000 nM after 30 mins by Kinomescan method relative to control. The method in brief:
as §1

Experiment [6] addresses Myotonin-protein kinase (Homo sapiens) (UniProt Q09013). The experiment can be described thus: Inhibition of wild-type human partial length DMPK (V47 to V415 residues) expressed in Escherichia coli BL21 assessed as residual activity at 1000 nM after 30 mins by Kinomescan method relative to control.
The subject of experiment [7] is Epidermal growth factor receptor (Homo sapiens), P00533 [L858R]. As to the kind of experiment: Inhibition of human partial length EGFR L858R mutant (R669 to V1011 residues) expressed in Escherichia coli BL21 assessed as residual activity at 1000 nM after 30 mins by Kinomescan method relative to control. The gist of the method: (§2)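 KINOMEscan binding panel of 456 kinases, with the test compound at a single concentration of 1 µM. Read-out is Percent Control.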

The target of experiment [8] is Mitogen-activated protein kinase kinase kinase 15 (Homo sapiens) (UniProt Q6ZN16). As to the kind of experiment: Inhibition of wild-type human partial length MAP3K15 (T625 to L932 residues) expressed in HEK293 cells assessed as residual activity at 1000 nM after 30 mins by Kinomescan method relative to control. The experiment is classed as cell-based.
Experiment [9] addresses Dual specificity mitogen-activated protein kinase kinase 1 (Homo sapiens) (UniProt Q02750). The experiment can be described thus: Inhibition of wild-type human full length MEK1 (M1 to V393 residues) expressed in HEK293 cells assessed as residual activity at 1000 nM after 30 mins by Kinomescan method relative to control. The experiment is classed as cell-based. The gist of the method:
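Single-concentration screen at 1 µM across a 456-kinase KINOMEscan panel. The read-out is Percent Control for each kinase.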

Experiment [10] deals with Dual specificity mitogen-activated protein kinase kinase 5 (Homo sapiens) (UniProt Q13163). The experiment can be described thus: Inhibition of wild-type human partial length MEK5 (L98 to P448 residues) expressed in HEK293 cells assessed as residual activity at 1000 nM after 30 mins by Kinomescan method relative to control. In kind it is cell-based.
Experiment [11] deals with Myosin light chain kinase 2, skeletal/cardiac muscle (Homo sapiens) (UniProt Q9H1R3). As to the kind of experiment: Inhibition of wild-type human partial length MYLK2 (D258 to K570 residues) expressed in Escherichia coli BL21 assessed as residual activity at 1000 nM after 30 mins by Kinomescan method relative to control.
Experiment [12] concerns Phosphatidylinositol 4,5-bisphosphate 3-kinase catalytic subunit alpha isoform (Homo sapiens), P42336 [C420R]. The experiment can be described thus: Inhibition of human partial length PIK3CA C420R mutant (R108 to N1068 residues) expressed in HEK293 cells assessed as residual activity at 1000 nM after 30 mins by Kinomescan method relative to control. The experiment is classed as cell-based. The method in brief:
as §2

For experiment [13], the system named is Phosphatidylinositol 4,5-bisphosphate 3-kinase catalytic subunit alpha isoform (Homo sapiens), P42336 [M1043I]. As to the kind of experiment: Inhibition of human partial length PIK3CA M1043I mutant (R108 to N1068 residues) expressed in HEK293 cells assessed as residual activity at 1000 nM after 30 mins by Kinomescan method relative to control. In kind it is cell-based. The gist of the method: as §1

Experiment [14] deals with Serine/threonine-protein kinase N1 (Homo sapiens) (UniProt Q16512). The experiment can be described thus: Inhibition of wild-type human partial length PKN1 (E598 to C948 residues) expressed in Escherichia coli BL21 assessed as residual activity at 1000 nM after 30 mins by Kinomescan method relative to control.
Experiment [15] concerns the target Receptor-interacting serine/threonine-protein kinase 4 (Homo sapiens) (UniProt P57078). The experiment can be described thus: Inhibition of wild-type human partial length RIPK4 (M1 to V303 residues) expressed in HEK293 cells assessed as residual activity at 1000 nM after 30 mins by Kinomescan method relative to control. The experiment is classed as cell-based.

The target in experiment [16] is Proto-oncogene tyrosine-protein kinase ROS (Homo sapiens) (UniProt P08922). The experiment can be described thus: Inhibition of wild-type human partial length ROS1 (A1921 to N2240 residues) expressed in Escherichia coli BL21 assessed as residual activity at 1000 nM after 30 mins by Kinomescan method relative to control.
Experiment [17] deals with Ribosomal protein S6 kinase beta-1 (Homo sapiens) (UniProt P23443). The experiment can be described thus: Inhibition of wild-type human partial length S6K1 (M1 to S421 residues) expressed in HEK293 cells assessed as residual activity at 1000 nM after 30 mins by Kinomescan method relative to control. In kind it is cell-based.
Experiment [18] addresses Serine/threonine-protein kinase SBK1 (Homo sapiens) (UniProt Q52WX2). As to the kind of experiment: Inhibition of wild-type human partial length SBK1 (P23 to P348 residues) expressed in HEK293 cells assessed as residual activity at 1000 nM after 30 mins by Kinomescan method relative to control. In kind it is cell-based.
In experiment [19] the target is Tyrosine-protein kinase SYK (Homo sapiens) (UniProt P43405). The experiment can be described thus: Inhibition of wild-type human partial length SYK (D354 to N635 residues) expressed in Escherichia coli BL21 assessed as residual activity at 1000 nM after 30 mins by Kinomescan method relative to control.
The target of experiment [20] is Serine/threonine-protein kinase TAO1 (Homo sapiens) (UniProt Q7L7X3). As to the kind of experiment: Inhibition of wild-type human partial length TAOK1 (M1 to A320 residues) expressed in HEK293 cells assessed as residual activity at 1000 nM after 30 mins by Kinomescan method relative to control. The experiment is classed as cell-based.
Experiment [21] has as its target Tyrosine-protein kinase receptor Tie-1 (Homo sapiens) (UniProt P35590). As to the kind of experiment: Inhibition of wild-type human partial length TIE1 (T819 to A1138 residues) expressed in Escherichia coli BL21 assessed as residual activity at 1000 nM after 30 mins by Kinomescan method relative to control.

Chain of Tyrosine-protein kinase receptor Tie-1 (Homo sapiens) (P35590 whole entry, the tested form may be a part): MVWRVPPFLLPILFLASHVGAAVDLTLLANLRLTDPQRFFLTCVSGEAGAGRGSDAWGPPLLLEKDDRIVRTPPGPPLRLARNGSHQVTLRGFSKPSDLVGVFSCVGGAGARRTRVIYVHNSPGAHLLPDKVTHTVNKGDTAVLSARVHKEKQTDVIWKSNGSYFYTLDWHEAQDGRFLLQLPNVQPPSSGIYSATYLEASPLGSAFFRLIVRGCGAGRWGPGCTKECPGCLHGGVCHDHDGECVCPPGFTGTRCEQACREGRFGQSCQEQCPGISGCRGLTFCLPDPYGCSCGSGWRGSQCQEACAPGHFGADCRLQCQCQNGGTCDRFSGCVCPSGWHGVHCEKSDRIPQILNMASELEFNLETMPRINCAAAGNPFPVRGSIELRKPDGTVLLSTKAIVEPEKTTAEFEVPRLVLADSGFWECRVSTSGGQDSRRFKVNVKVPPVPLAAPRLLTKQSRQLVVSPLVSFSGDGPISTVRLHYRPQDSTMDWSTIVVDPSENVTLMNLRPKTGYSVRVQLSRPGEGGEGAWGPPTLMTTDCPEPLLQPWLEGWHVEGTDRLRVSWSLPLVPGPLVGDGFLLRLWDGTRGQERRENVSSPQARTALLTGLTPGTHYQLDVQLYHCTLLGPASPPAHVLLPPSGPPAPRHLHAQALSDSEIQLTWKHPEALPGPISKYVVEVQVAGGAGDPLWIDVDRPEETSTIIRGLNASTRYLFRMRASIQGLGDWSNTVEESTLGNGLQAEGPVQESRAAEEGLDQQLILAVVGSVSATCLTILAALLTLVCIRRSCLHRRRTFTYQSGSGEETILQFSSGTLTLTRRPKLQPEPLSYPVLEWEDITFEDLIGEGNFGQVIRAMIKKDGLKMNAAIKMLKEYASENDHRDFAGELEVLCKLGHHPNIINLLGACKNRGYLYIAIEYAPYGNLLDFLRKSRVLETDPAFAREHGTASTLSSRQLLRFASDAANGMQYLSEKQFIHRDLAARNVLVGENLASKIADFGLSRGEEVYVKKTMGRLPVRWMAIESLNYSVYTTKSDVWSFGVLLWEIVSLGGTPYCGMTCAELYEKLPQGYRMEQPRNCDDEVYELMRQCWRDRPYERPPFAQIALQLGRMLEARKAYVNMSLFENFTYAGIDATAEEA
Chain of Casein kinase I isoform alpha-like (Homo sapiens) (Q8N752 whole entry, the tested form may be a part, canonical isoform): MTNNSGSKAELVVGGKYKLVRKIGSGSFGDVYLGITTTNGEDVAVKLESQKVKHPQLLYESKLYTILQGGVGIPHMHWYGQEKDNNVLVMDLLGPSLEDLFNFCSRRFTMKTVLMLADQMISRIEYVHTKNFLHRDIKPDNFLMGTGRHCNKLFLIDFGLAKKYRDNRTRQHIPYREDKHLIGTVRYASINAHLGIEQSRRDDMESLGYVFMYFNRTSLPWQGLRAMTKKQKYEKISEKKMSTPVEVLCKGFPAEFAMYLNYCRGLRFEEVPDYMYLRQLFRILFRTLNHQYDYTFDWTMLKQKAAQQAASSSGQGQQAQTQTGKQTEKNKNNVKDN
Chain of Myosin light chain kinase 2, skeletal/cardiac muscle (Homo sapiens) (Q9H1R3 whole entry, the tested form may be a part, canonical isoform): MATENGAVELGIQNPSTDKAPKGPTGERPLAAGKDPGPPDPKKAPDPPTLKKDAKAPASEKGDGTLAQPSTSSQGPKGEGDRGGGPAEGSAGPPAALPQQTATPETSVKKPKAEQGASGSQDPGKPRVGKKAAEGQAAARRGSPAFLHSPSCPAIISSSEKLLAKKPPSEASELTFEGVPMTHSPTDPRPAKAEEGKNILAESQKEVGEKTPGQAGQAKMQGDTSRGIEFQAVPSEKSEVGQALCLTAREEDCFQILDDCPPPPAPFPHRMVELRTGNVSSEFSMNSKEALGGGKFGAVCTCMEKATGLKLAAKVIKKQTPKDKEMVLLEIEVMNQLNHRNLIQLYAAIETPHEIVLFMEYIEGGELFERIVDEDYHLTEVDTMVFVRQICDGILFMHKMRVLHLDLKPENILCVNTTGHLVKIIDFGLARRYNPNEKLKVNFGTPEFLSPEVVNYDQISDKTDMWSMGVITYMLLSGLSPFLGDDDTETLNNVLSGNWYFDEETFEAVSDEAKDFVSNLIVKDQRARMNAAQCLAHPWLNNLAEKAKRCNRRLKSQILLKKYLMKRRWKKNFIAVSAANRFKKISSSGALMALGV
Chain of Serine/threonine-protein kinase N1 (Homo sapiens) (Q16512 2-942 limits assumed): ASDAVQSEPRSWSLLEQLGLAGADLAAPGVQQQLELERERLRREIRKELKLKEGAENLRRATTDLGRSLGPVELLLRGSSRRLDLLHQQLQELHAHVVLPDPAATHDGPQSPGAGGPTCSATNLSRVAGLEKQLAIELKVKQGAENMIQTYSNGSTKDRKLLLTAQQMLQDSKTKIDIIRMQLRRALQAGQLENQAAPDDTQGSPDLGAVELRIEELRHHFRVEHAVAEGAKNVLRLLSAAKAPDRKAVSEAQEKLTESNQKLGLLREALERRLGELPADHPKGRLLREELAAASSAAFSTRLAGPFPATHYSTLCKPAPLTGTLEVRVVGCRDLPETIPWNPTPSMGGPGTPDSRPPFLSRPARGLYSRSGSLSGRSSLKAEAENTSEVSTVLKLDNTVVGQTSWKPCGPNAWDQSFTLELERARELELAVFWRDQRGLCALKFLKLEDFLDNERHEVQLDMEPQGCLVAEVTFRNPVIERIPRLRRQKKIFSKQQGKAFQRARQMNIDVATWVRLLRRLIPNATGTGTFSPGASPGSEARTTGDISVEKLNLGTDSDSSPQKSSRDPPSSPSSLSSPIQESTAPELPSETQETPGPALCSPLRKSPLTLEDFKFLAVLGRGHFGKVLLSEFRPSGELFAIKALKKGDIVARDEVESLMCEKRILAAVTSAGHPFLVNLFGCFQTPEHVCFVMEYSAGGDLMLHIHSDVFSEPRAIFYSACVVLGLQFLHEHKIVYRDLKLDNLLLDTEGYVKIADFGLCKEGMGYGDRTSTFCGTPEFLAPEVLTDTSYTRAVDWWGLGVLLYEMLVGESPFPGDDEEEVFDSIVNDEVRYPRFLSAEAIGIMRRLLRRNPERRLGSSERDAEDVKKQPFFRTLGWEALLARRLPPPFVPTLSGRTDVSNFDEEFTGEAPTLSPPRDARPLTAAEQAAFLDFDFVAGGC
Chain of Receptor-interacting serine/threonine-protein kinase 4 (Homo sapiens) (P57078 whole entry, the tested form may be a part): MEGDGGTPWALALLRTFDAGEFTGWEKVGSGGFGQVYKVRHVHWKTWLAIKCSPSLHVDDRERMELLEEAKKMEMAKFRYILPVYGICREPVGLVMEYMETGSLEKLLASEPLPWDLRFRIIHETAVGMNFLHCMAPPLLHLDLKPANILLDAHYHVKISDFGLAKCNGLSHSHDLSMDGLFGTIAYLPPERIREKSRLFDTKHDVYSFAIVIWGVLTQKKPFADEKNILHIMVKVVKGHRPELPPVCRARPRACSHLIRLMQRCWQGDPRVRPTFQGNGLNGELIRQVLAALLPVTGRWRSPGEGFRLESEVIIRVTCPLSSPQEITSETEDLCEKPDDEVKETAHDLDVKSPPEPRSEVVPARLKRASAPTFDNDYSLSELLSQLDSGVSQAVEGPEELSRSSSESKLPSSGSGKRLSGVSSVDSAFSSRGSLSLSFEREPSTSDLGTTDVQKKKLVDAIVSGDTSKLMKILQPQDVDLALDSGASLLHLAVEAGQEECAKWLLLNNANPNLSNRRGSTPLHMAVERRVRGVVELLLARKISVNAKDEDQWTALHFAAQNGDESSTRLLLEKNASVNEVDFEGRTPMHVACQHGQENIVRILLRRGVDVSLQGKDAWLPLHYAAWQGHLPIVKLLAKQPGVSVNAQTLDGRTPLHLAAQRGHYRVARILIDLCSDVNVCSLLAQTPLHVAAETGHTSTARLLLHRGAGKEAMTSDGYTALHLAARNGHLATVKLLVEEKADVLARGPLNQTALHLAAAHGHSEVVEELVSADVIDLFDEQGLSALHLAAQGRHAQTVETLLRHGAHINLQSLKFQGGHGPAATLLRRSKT
Chain of Fibroblast growth factor receptor 2 (P21802 whole entry, the tested form may be a part): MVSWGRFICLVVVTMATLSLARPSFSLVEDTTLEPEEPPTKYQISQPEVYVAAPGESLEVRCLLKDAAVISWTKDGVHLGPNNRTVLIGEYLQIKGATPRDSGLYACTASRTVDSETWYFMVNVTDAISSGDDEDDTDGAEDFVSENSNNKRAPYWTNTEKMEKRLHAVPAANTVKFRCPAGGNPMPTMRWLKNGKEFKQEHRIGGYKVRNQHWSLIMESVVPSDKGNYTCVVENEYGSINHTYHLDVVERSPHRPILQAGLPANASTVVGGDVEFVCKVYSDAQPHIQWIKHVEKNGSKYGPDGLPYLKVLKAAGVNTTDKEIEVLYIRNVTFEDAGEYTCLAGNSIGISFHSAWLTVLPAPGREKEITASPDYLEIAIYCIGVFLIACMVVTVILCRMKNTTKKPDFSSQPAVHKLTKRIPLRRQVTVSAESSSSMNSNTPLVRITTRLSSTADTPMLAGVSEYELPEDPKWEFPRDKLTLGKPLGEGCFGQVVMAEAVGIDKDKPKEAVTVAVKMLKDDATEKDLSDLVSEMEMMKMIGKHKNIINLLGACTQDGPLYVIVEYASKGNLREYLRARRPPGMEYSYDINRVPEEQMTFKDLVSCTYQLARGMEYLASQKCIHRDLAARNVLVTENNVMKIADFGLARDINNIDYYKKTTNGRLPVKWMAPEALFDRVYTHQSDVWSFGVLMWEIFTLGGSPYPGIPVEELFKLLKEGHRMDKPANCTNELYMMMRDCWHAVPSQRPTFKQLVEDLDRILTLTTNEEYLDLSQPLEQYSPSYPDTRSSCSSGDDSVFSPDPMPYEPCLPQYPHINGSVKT
Chain of Dual specificity mitogen-activated protein kinase kinase 1 (Homo sapiens) (Q02750 whole entry, the tested form may be a part): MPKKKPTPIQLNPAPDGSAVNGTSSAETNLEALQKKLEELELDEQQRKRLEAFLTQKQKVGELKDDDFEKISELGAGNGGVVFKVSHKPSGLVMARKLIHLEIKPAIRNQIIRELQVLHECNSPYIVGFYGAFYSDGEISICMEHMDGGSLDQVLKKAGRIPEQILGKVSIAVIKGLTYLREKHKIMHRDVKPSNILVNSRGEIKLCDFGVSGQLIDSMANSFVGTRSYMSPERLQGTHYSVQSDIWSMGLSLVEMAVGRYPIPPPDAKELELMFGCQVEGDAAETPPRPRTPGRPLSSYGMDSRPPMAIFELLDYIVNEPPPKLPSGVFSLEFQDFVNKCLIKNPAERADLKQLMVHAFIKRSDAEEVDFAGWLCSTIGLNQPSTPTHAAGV

As for `COc1cc(OC)c(Cl)c(N2Cc3cnc(Nc4ccc(F)cc4)nc3N(C3CCN(C(=O)/C=C/CN(C)C)CC3)C2=O)c1Cl`, the IC50 came out at 1.45 nM in [1] and 78.1 nM in experiment [2]. Further, the Activity in [3] stood at 100%; in [4], 100%; in experiment [5], 100%; in experiment [6] it was 100%; in experiment [7], 90%; in experiment [8], 100%. Further, the Activity in experiment [9] amounted to 100%; in [10], 90%; in [11], 82%; in experiment [12], 100%; in [13] it was 95%; in [14], 92%. The Activity in [15] came out at 100%; in experiment [16], 95%; in [17] it was 92%; in experiment [18] it was 90%; in [19] it was 100%; in experiment [20] it was 13%. In experiment [21], the Activity came to 19%.
